In the library only some 3.4% were active in any assay of this set; here they are far more common.
MEKK3 PB1 HTS – modulators (inhibitors or enhancers) of MEK5 binding to human MEKK3 PB1 domain | Q99759 | bead-based flow cytometry, Alexa488-MEK5 binding to MEKK3; actives lie on both sides; 0 = blocked by unlabeled MEK5, 100 = vehicle | binding response (% of control), % at 10 µM | 290,000 tested, 1.4% active | AID 1529;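 active = binding response more than 3 SD above or below the average of its plate-row segment, actives on both sides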;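 also: Alexa488 bead fluorescence after subtracting the streptavidin-only scavenger bead signal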
Target sequence (Q99759 whole entry, looked up, the tested form may be a part): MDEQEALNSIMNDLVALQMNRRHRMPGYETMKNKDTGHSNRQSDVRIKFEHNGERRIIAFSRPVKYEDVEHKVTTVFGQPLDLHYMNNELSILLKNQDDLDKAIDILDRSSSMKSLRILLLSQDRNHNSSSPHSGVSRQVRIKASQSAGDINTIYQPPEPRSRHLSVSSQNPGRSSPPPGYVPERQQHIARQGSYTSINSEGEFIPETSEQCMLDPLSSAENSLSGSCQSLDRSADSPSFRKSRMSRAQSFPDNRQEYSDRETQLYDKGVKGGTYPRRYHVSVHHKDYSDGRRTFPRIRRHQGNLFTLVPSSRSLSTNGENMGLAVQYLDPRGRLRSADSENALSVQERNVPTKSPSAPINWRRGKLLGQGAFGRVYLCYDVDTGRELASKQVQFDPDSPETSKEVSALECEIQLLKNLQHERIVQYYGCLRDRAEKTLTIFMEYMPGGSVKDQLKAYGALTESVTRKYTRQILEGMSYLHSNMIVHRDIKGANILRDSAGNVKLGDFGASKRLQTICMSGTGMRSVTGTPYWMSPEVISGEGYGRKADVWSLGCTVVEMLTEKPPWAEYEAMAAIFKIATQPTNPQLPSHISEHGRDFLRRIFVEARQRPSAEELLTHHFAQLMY
MEKK2 WT-MEK5 – raises or lowers MEK5 binding to wildtype human MEKK2 PB1 domain; AID 1531; 290,000 tested, 1.1% active; bead flow cytometry, Alexa488-MEK5 binding to MEKK2 WT; actives lie on both sides; binding response (% of control), % at 10 µM; Q9Y2U5; in the data active = binding response below about 67% or above about 130%
VIM-2 inh – blocks Pseudomonas aeruginosa VIM-2 metallo-beta-lactamase. inhibition, % at 5.6 µM. purified VIM-2, nitrocefin hydrolysis, epi-absorbance fluorescence. 290,000 tested, 0.89% active;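 active = inhibition above the mean of all tested compounds plus 3 SD, cutoff set per screening run, cut at about 7.5% in these data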;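 also: red hydrolysis product quenches plate fluorescence so inhibitors raise well fluorescence; 0% = enzyme with DMSO and 100% = DMSO without enzyme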
IMP-1 inhibitor – inhibitors of Pseudomonas aeruginosa IMP-1 metallo-beta-lactamase; inhibition, % at 5.6 µM; 290,000 tested, 0.45% active; purified IMP-1, nitrocefin hydrolysis, epi-absorbance fluorescence;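 active = inhibition above the mean plus 3 SD of all compounds in the same screening run, cut at about 4.5% in these data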;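 also: 0% = IMP-1 with DMSO and 100% = DMSO wells lacking enzyme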
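Test system: recombinant IMP-1 enzyme, purified / Medium: HEPES buffer pH 7.1 with ZnSO4 and Brij 35 / Doses: single dose, 5.6 µM / Times: 25 °C, 15 min preincubation, 25 min reaction / Detection: Epi-absorbance via hydrolysed-nitrocefin quenching of white-plate fluorescence, 480/530 nm, EDTA stop / Evaluation: percent inhibition from optical density relative to buffer-blank wells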
MEKK2mut PB1 HTS – signal of MEK5 binding to mutant human MEKK2 PB1 domain | bead flow cytometry, Alexa488-MEK5 binding to MEKK2 mutant | percent response, % at 10 µM | 290,000 tested, 0.35% active | AID 1530; in the data active = percent response above about 24%, passing the limit was not always enough
* marks the source's active call; other numbers are inactive results; . = not tested or not shown; [ ] = remark or other dose.

SMILES | MEKK3 PB1 HTS | MEKK2 WT-MEK5 | VIM-2 inh | IMP-1 inhibitor | MEKK2mut PB1 HTS
COc1ccc(Br)cc1/C=N/N1C(=O)CSC1=S | 103 | 97 | -1 | 17* | -5
O=C(O)c1cccc2c1C(=O)c1cccc3snc-2c13 | 100 | 99 | 8.3* | -2 | 3
NC(=O)N/N=C/c1cn(-c2ccccc2)nc1-c1cccnc1 | 98 | 104 | -2 | -4 | -5
CCSc1nc(N)c(C#N)c(-c2ccco2)c1C#N | 106 | 106 | 4 | 4.5* | 4
CCn1c(SCC(=O)NCc2ccccc2)nnc1-c1c[nH]c2ccccc12 | 97 | 100 | -5 | -7 | 6
CCCc1cc(Nc2cccc(OC)c2)n2ncnc2n1 | 99 | 102 | -2 | 0 | 3
CCOC(=O)N1CCN(c2c(N3CCC(N4CCCCC4)CC3)c(=O)c2=O)CC1 | 104 | 106 | 1 | 1 | 1
S=c1[nH]nc(-c2ccc(Cl)cc2Cl)n1-c1ccccc1 | 107 | 104 | 1 | -6 | 6
COCCNC(=O)C(c1cccs1)N(Cc1cccs1)C(=O)Cn1nnc2ccccc21 (stereo not drawn) | 97 | 106 | 0 | 4.6* | 0
CCOc1ccc(CCNC(=O)C2CC(C)=CCC2C(=O)O)cc1OCC (stereo not drawn) | 97 | 100 | 0 | 38* | 6
Fc1cccc(NC(=S)NCCCN2CCOCC2)c1 | 98 | 95 | -1 | -4 | -3
COc1ccc(Cl)cc1Nc1nc(-c2sc(NC(=O)CC(C)C)nc2C)cs1 | 103 | 110 | 0 | 6.8* | 3
COc1ccc(-n2c(SCC(=O)Nc3cc(C)on3)nc3ccccc3c2=O)cc1Cl | 92 | . | -1 | -2 | 83*
Cn1c(=O)c2c(ncn2CCOc2ccc(F)cc2)n(C)c1=O | 103 | 103 | -2 | -1 | 4
O=C(O)c1ccc(COc2ccc3c4c(c(=O)oc3c2)CCC4)o1 | 101 | 96 | 8.5* | 0 | -1
CC1(C)CC(=O)C(C=Nc2cccnc2)=C(O)C1 | 90 | 90 | -1 | -3 | -7
Brc1ccccc1C1=Nn2c(nnc2-c2ccco2)SC1 | 97 | 98 | 8.0* | -2 | 0
CCOc1cccc2sc(N(CCCN(C)C)C(=O)c3ccc(S(=O)(=O)N(C)Cc4ccccc4)cc3)nc12 | 111 | 233* | -2 | -1 | 62*
Cc1sc(-c2ccncc2)nc1OC(=O)c1cc(Cl)cc(Cl)c1 | 101 | 101 | -2 | 5.7* | 5
OC(COCC1COc2ccccc2O1)CN1CCN(c2ccccc2F)CC1 (stereo not drawn) | 99 | 106 | -1 | -4 | 1
CCCCN(C)S(=O)(=O)c1ccc(C(=O)N(CCN(C)C)c2nc3ccc(C)cc3s2)cc1 | . | . | 0 | -1 | .
CCOc1ccc(NC(=O)CC2C(=O)N(c3ccc(OC)cc3)C(=O)N2CCc2cccs2)cc1 (stereo not drawn) | 94 | 93 | -1 | -3 | 0
Cn1c(=O)c2c(ncn2CC(=O)N/N=C/C=C/c2ccco2)n(C)c1=O | 99 | 100 | -1 | 0 | 0
Cn1c(C(=O)Nc2ccc3c(c2)OCCO3)cc2c(=O)n(C)c3ccccc3c21 | 100 | 101 | -2 | -5 | -1
CC1CC(C)CN(CC(=O)N2CCCc3c2c(=O)oc2ccc(OCc4ccccc4)cc32)C1 (stereo not drawn) | 104 | 114 | -2 | 3 | 18
SMILES | MEKK3 PB1 HTS | MEKK2 WT-MEK5 | VIM-2 inh | IMP-1 inhibitor | MEKK2mut PB1 HTS
COc1ccccc1Oc1c(C)oc2c(CN3CCN(CCO)CC3)c(O)ccc2c1=O | 83 | 55 | 0 | -1 | -56
Cc1ccc(Cc2c(C)nc3nc(SCC(=O)NCCCN4CCCCC4)nn3c2C)cc1 | 96 | 111 | 0 | -1 | 0
C#CCOCCOCCOCCNc1nc(N2CCN(C(=O)C([C@@H](C)CC)n3cc(C(N)CC(C)C)nn3)CC2)nc(N2CCN(C(=O)[C@H](CCC(=O)O)n3cc(C(N)Cc4ccc(O)cc4)nn3)CC2)n1 (stereo partly drawn) | 105 | 113 | -2 | -4 | 9
O=C(CN1CCN(c2ccccn2)CC1)Nc1ccc(OC(F)(F)F)cc1 | 103 | 104 | -5 | 6.1* | 5
COc1ccc2ccc3c(c2c1)N=CC1(O3)N(C)c2ccccc2C1(C)C (stereo not drawn) | 108 | 101 | 5 | -1 | 3
CCN(CC)CCNc1ncnc2c1sc1nc(N3CCCC3)c3c(c12)CC(C)(C)OC3 | 110 | 150* | 3 | -1 | 32
CCn1nccc1C(=O)Nc1cccc(C)c1C | 101 | 97 | -1 | 17* | -4
O=C(NCCCN1CCN(c2cccc(Cl)c2)CC1)C1CCC(=O)N1Cc1ccccc1Cl (stereo not drawn) | . | . | 1 | 6.5* | .
Cc1ccc(-c2csc(NC(=O)CSc3nc4ccccc4c(=O)n3CCCN(C)C)n2)cc1 | 107 | 207* | -5 | -2 | 67*
Cc1ccc2nc(N(CCCN(C)C)C(=O)c3ccc(S(=O)(=O)N4CCCCCC4)cc3)sc2c1 | 108 | 171* | -1 | -2 | 28*
Cc1c(OCc2nn[nH]n2)ccc2c3c(c(=O)oc12)CCCC3 | 95 | 92 | 7.8* | -4 | -5
CCOC(=O)/C(=C\C=C1/Sc2cc(OCC)c(OCC)cc2N1CC)C(C)=O | 119 | 97 | 3 | 4.8* | -5
CCOc1ccc(C(=O)OCCN(CC)CC)cc1 | 105 | 110 | -2 | -3 | 14
COc1ccc(/C=N/NC(=O)CNC(=O)COc2ccccc2)cc1 | 83 | 4.0* | -1 | -2 | -60
CCCCn1c(-c2ccc([N+](=O)[O-])cc2)n[nH]c1=S | 109 | 112 | 13* | -2 | 6
COc1ccc(-c2ccc(CCC(=O)O)n2CC(C)C)cc1 | 63 | 74 | 2 | 7.1* | -11
NC(=O)c1cc([N+](=O)[O-])ccc1NCCN1C(=O)c2ccc(C(=O)O)cc2C1=O | 105 | 102 | -2 | -4 | -2
O=C(CSc1nncn1-c1ccccc1)Nc1ccccc1F | 99 | 99 | 0 | 0 | -6
COc1cc(C(=O)NCCCC2CCCC2)ccc1OC1CCN(C(C)=O)CC1 | 99 | 101 | 2 | -1 | -2
CC(CCc1ccccc1)NCC(O)c1ccc(O)c(C(N)=O)c1 (stereo not drawn) | 83 | 99 | -5 | -3 | 6
CN(Cc1ccon1)C(=O)c1ccc2nc(Cc3cccc(Cl)c3)oc2c1 | 101 | 101 | -3 | -4 | 4
Nc1cc(S(=O)(=O)O)cc([N+](=O)[O-])c1O | 99 | 98 | -2 | -2 | -1
O=C(OCc1nnc(-c2ccc(Cl)cc2)o1)c1ccc(=O)n(Cc2ccccc2)n1 | 106 | 105 | -6 | 4.8* | 5
Cc1ccc(/C=C/C(=O)N2CCC(Cc3ccccc3)CC2)cc1 | 99 | 100 | -2 | -3 | -1
O=c1c2cc3c(cc2[nH]c(=S)n1CCN1CCOCC1)OCO3 | 98 | 101 | -2 | 1 | -2
COCCOc1ccc(C(F)(F)F)cc1NC(=O)c1ccc(C)cc1 | 93 | 101 | -2 | 0 | 6
C=CCn1cc(CN2CCC(C(=O)Nc3cccc(-c4cccc(F)c4)c3)CC2)c(C)n1 | 105 | 135* | 0 | -2 | 16

Screens: PubChem, several laboratories
